Compounds with a hit are over-represented: about 1.8% of the library has one in this group of screens.
SUMO1 PPI mod: modulators of human SUMO1-mediated protein-protein interactions; hit rate 0.33% among 360,000; inhibition, % at 20 µM; SUMO1 binding to a labelled peptide, TR-FRET, 1 h; P63165; AID 602429; in the data active means inhibition above about 37%
Scp-1 inhibitor: Scp-1 (human) phosphatase inhibition | Q9GZU7 | Recombinant Scp1, phosphopeptide, malachite green phosphate absorbance | inhibition, % at 20 µM | hit rate 0.88% among 340,000;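 active means inhibition above about 50% at 20 µM, limit read from the data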;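 further: plate controls were DMSO wells with enzyme for no effect and wells lacking enzyme for full effect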
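Times: enzyme reaction 45 min at room temperature, colour 5 min, stabilisation 30 min. Material: SCP-1 catalytic fragment, aa 76-261. Medium: Acidic Tris acetate buffer with magnesium and detergent. Signal: colorimetric free-phosphate detection, absorbance 630 nm. Read-out basis: % inhibition of SCP-1 phosphate liberation. Reagent: Phosphorylated 17-residue peptide substrate.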
LMPTP inh: blocks human LMPTP phosphatase. recombinant LMPTP-A, OMFP fluorogenic substrate, fluorescence intensity. inhibition, % at 20 µM. hit rate 0.22% among 360,000;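 active means compounds that cut the enzyme signal by at least half of the control window in the single-dose screen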;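 further: plate controls were DMSO wells with enzyme plus substrate for no effect and substrate without enzyme for full effect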
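Buffer or medium: Bis-Tris pH 6.0, DTT, detergent; Assay system: LMPTP-A enzyme; Quantity: 0.625 nM enzyme; Detection: endpoint fluorescence intensity; Times: 50 min dark incubation at room temperature; Controls: substrate-only low control, DMSO enzyme-plus-substrate high control; Doses: single 20 µM dose; Read-out: percent inhibition versus substrate-only and uninhibited controls; Reagent: 400 µM OMFP.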
DNMT1 block: DNMT1 (human) enzyme inhibition; P26358; DNMT1 molecular beacon, Hinp1I cleavage, fluorescence; inhibition (reported as % activation of signal), % at 10 µM; hit rate 0.83% among 360,000; AID 588458; in the data active means inhibition above about 50%
STEP inh: blocks human striatal-enriched tyrosine phosphatase. hit rate 0.25% among 360,000. inhibition, % at 20 µM. AID 588621. recombinant STEP, OMFP fluorogenic substrate, fluorescence. P54829;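 active means inhibition at 20 µM, scaled per plate between control wells, above about 37%, limit read from the data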;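 further: 0% = DMSO with enzyme and substrate and 100% = substrate only without enzyme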
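Material: STEP (striatal-enriched tyrosine phosphatase) enzyme, cell-free; Compound dosing: 20 µM single dose in 1% DMSO; Technique: fluorescence read at 480 nm ex / 540 nm em; Times: reaction 20 min, ambient temperature; Medium: 50 mM Bis-Tris pH 6.0 with 2.5 mM DTT and 0.005% Tween 20; Also added: OMFP at 25 µM.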
STEP inh conf: STEP (human) phosphatase inhibition, single concentration confirmation | hit rate 32% among 520 | recombinant STEP, OMFP fluorogenic substrate, fluorescence | shares compounds with STEP inh | inhibition, % at 20 µM | AID 623866; call rule not given here;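 further: 0% = enzyme with substrate plus DMSO and 100% = substrate without enzyme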
An asterisk follows results filed as active; x = not tested or not shown.

SMILES | SUMO1 PPI mod | Scp-1 inhibitor | LMPTP inh | DNMT1 block | STEP inh | STEP inh conf
Cc1cc(N2CCOCC2)ccc1/C=C1\NC(=O)N(CC(=O)Nc2ccccc2C)C1=O | -14 | -2 | 0 | 46 | 0 | x
CCCC(=O)Nc1cc(-c2nn(C)c(=O)c3ccccc23)ccc1N1CCOCC1 | -2 | 23 | -2 | 10 | 42* | 9
CCCCOC(=O)Cn1c(=O)oc2ccc(C)cc21 | -1 | -8 | -2 | 0 | -2 | x
O=C(O)c1ccc(/C=N/Nc2nc3ccccc3[nH]2)cc1 | -9 | 38 | 14 | 2 | 49* | 0
Cc1cc(NC(=O)c2ccc(C)c([N+](=O)[O-])c2)no1 | -10 | -3 | 0 | 0 | -1 | x
O=C(c1ccc(O)c(Cl)c1)N1CCN(S(=O)(=O)c2ccccc2)CC1 | -2 | -7 | -8 | 2 | 1 | x
O=C(/C=C/c1ccco1)Nc1ccccn1 | -13 | 27 | -1 | -2 | 0 | x
O=C(/C=C/c1ccc2c(c1)OCO2)NCCS(=O)(=O)N1CCN(c2ccc(F)cc2)CC1 | 4 | 1 | 1 | 3 | 0 | x
Cc1ccc(S(=O)(=O)N2CCCCC2)cc1NC(=O)c1ccc(=O)[nH]c1 | 12 | x | 54* | 10 | 54* | 66*
Fc1ccc(-n2c(=S)[nH]c3cccnc32)cc1 | 1 | -4 | 1 | 5 | 65* | 17
NS(=O)(=O)c1ccc(NC(=S)N2CCC(Cc3ccccc3)CC2)cc1 | 5 | -6 | 3 | 2 | 80* | 31*
NS(=O)(=O)c1ccc(NC(=S)NCCc2ccccc2)cc1 | 0 | -21 | 0 | 2 | 52* | 38*
COc1ccc(N2CCN(C(c3cccs3)C(C)NC(=O)C(=O)N3CCCC3)CC2)cc1 (configuration not stated) | -5 | -7 | 0 | -4 | 60* | 14
COc1ccccc1NS(=O)(=O)c1cc(NC(=O)c2sccc2C)ccc1N1CCCC1 | 3 | -7 | 4 | -7 | 98* | 93*
CCOC(=O)N1CCC(N(CCN(C)C)C(=S)Nc2cc(Cl)ccc2C)CC1 | 3 | -13 | -10 | -1 | 65* | 36*
C=CCOc1ccc(C2/C(=C(\O)c3ccc4c(c3)CC(C)O4)C(=O)C(=O)N2CCN2CCOCC2)cc1OCC (configuration not stated) | -2 | 10 | 2 | -1 | 0 | x
O=C(CC(=O)c1ccccc1)Nc1cccc([N+](=O)[O-])c1 | -30 | x | 0 | -5 | 2 | x
O=S1OCCN1c1ccccc1 (configuration not stated) | 1 | -2 | -1 | 1 | 42* | 31
Cc1ccc(Cn2c(SCCN3CCCCC3)nc3c2c(=O)[nH]c(=O)n3C)cc1 | 1 | -4 | -2 | -3 | 61* | 26
Nc1c(C(=O)N/N=C/c2ccc(Cl)cc2)cnn1-c1ccccc1 | 7 | -4 | 11 | 9 | -2 | x
CC(C)N(C)CCOC(=O)c1ccccc1Br | 3 | -2 | -2 | 21 | 78* | -4
CC1(Oc2cccc(F)c2)CCN(Cc2ccc3ccccc3c2)C1 (configuration not stated) | 3 | x | 0 | 6 | 2 | x
CCOC(=O)N1CCC(N(CCN(C)C)C(=S)Nc2ccc(Oc3ccccc3)cc2)CC1 | 1 | 5 | -2 | 0 | 92* | 61*
CC(=O)c1cccc(NC(=S)N2CCN(CCN3C(=O)c4cccc5cccc(c45)C3=O)CC2)c1 | -13 | -2 | 1 | 44 | 8 | x
CCCCNC(=O)c1cccc(C(=O)NCCCC)c1 | 3 | -8 | -1 | 1 | 96* | 5
CCOC(=O)Cc1csc(SCC(=O)Nc2nccs2)n1 | 1 | -3 | 1 | 1 | 2 | x
COc1ccc(/C=C/C(=O)c2ccccc2O)cc1CN1CCOCC1 | 1 | -3 | 2 | -6 | 52* | -10
CN1/C(=C\C=N\O)C(C)(C)c2ccccc21 | 3 | -4 | -2 | -9 | -2 | x
